Published values collected from several papers.
Protocols differ between the studies behind these lines.
Medium: Caco-2

Compound	tested at	time	pH	endpoint	result
CC[C@@]1(O)C(=O)OCc2c1cc1n(c2=O)Cc2cc3ccccc3nc2-1	–	105 min	–	Papp B→A	~3.5 ×10⁻⁶ cm/s
C[C@H]1O[C@@H](O[C@H]2[C@@H](O)C[C@H](O[C@H]3[C@@H](O)C[C@H](O[C@H]4CC[C@@]5(C)[C@H](CC[C@@H]6[C@@H]5C[C@@H](O)[C@]5(C)[C@@H](C7=CC(=O)OC7)CC[C@]65O)C4)O[C@@H]3C)O[C@@H]2C)C[C@H](O)[C@@H]1O	10 µM	1 h	pH 7.4	Papp B→A	22.8 ×10⁻⁶ cm/s
NC[C@H]1O[C@@H](O[C@@H]([C@H](NCCCC(=O)NCc2ccc(N3CCC(Oc4ccc(OC(F)(F)F)cc4)CC3)cc2)C(N)=O)[C@H]2O[C@@H](n3ccc(=O)[nH]c3=O)C(O)C2O)[C@H](O)[C@@H]1O (stereo partly shown)	–	–	–	Papp	< 1 ×10⁻⁶ cm/s
O=C(CCCN1CCC2(CC1)C(=O)NCN2c1ccccc1)N(CC1CCCCC1)c1ccccc1	–	–	–	Papp A→B	2.83 ×10⁻⁶ cm/s
COC(=O)N[C@H](C(=O)NN(CCC[C@@]1(Cc2ccccc2)C(=O)N([C@H]2c3ccccc3C[C@H]2O)C[C@H]1O)Cc1ccc(Br)cc1)C(C)(C)C	10 µM	1 h	pH 7.4	Papp A→B	> 20 ×10⁻⁶ cm/s
C/N=c1\nc(-c2ccccc2)n(-c2ccccc2)s1	20 µM	95 min	–	Papp B→A	37.4 ×10⁻⁶ cm/s
CC(C)NCC(O)COc1cccc2ccccc12 (stereo not shown)	–	1 h	pH 7.4	Papp A→B	21.8 ×10⁻⁶ cm/s
C=C(CCC=C(C)C)[C@H]1CC[C@]2(C)[C@@H]1[C@H](O)C[C@@H]1[C@@]3(C)C[C@@H](O)[C@H](O[C@@H]4O[C@H](CO)[C@@H](O)[C@H](O)[C@H]4O[C@@H]4O[C@H](CO)[C@@H](O)[C@H](O)[C@H]4O)C(C)(C)[C@@H]3CC[C@]12C	1 mg/mL	–	pH 7.4	Papp	3.56 ×10⁻⁶ cm/s
N=c1c2c(-c3ccccc3)c(-c3ccccc3)n(Cc3ccccc3)c2ncn1[C@H]1CC[C@H](O)CC1	3 µM	2 h	pH 7.4	Papp B→A	2 ×10⁻⁶ cm/s
C[C@]12C[C@@H](O)[C@H]3[C@@H](CC[C@]4(O)C[C@@H](O)C[C@@H](O)[C@]34CO)[C@@]1(O)CC[C@@H]2c1cn(Cc2ccccc2)nn1	–	40 min	pH 6.5	Papp B→A	0.14 ×10⁻⁶ cm/s
C=CCc1ccc(O)c(-c2cc(CC=C)ccc2O)c1	0.05 mg/mL	4 h	pH 7.4	Papp A→B	9 ×10⁻⁶ cm/s
COc1cc2c(c(OC)c1OC)-c1ccc(OC)c(=O)cc1[C@@H](NC(C)=O)CC2	–	–	–	Papp B→A	4.9 ×10⁻⁶ cm/s
COc1ccc2c(c1)[C@]13CCCC[C@@H]1[C@H](C2)N(C)CC3	10 µM	–	pH 6.5	Papp B→A	69.6 ×10⁻⁶ cm/s
